Assay outcomes deposited in PubChem BioAssay by several laboratories.
NS3 helicase inh: blocks Hepatitis C virus NS3 helicase unwinding. AID 1800. 290,000 tested, 0.56% active. inhibition, % at 10.9 µM. NS3 helicase DNA unwinding, Cy5 molecular beacon fluorescence;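 active means inhibition above the mean of all tested compounds plus 3 SD, set per campaign, cut at about 35% in these data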;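 further: 0% = DMSO wells and 100% = thioflavine S control wells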
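Test system: hepatitis C virus NS3 helicase domain fragment enzyme. Also added: annealed dual-labelled DNA beacon duplex, ATP-started. Timing: 60 min unwinding reaction at 25 °C after ATP addition. Technique: Cy5 fluorescence. Measure: % inhibition of unwinding.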
p-CIP stab down: p/CIP protein destabilization | Q05BA5 | F442A p/CIP-EGFP cells, EGFP fluorescence, 16 h | decrease of EGFP signal, % at 10 µM | 290,000 tested, 0.01% active;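 active means EGFP signal decrease of at least 30% at 10 µM or well 3 SD below plate mean, unless failing retest; inactive means the rest, including hits failing retest or dose response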
GPR7 antag: antagonists of human GPR7 (neuropeptides B/W receptor 1). GPR7-expressing cells, fluorescence antagonist assay. inhibition, % at 4.4 µM. 290,000 tested, 1.1% active. AID 1861; in the data active means inhibition above about 16%, passing the limit was not always enough;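 further: cells stimulated with the agonist NPW; 0% = agonist with vehicle and 100% = vehicle without agonist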
Target sequence (P48145 whole entry, looked up): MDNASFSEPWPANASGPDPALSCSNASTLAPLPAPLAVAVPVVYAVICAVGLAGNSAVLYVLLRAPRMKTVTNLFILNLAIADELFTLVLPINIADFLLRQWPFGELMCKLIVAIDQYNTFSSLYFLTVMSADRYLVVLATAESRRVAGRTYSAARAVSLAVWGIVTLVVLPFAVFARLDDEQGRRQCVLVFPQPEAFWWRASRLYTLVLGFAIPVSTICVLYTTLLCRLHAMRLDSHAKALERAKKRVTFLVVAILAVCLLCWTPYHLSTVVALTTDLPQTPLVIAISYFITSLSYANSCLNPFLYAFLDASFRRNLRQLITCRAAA
core dimer inh: HCV core protein dimerization inhibition; TR-FRET GST/Flag-core106 dimerization, 1536-well; inhibition, % at 5 µM; 300,000 tested, 0.33% active; AID 1899;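 active means inhibition above the mean of all tested compounds plus 3 SD, set per screening campaign, cut at about 45% in these data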
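Material: Tagged HCV core106 pair (GST and Flag) | Amount: GST-core106 13.5 nM, Flag-core106 17 nM | Medium: KF-containing HEPES buffer, pH 7.45, DTT, CHAPS, BSA | Reagent: Eu donor and XL665 acceptor anti-tag antibodies | Schedule: 4 h at 22.5 °C | Technique: Time-resolved FRET, ex 340 nm, em 617 and 671 nm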
FID counter: displaces DNA intercalator in HCV helicase counter-screen; inhibition, % at 7.9 µM; DNA fluorescent intercalator displacement, fluorescence; AID 1845; 290,000 tested, 0.17% active; in the data active means inhibition above about 37%;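 further: 0% = vehicle and 100% = reference compound; higher means more ethidium bromide displaced from hairpin DNA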
GPR7 antag conf: human GPR7 antagonism, confirmation assay. shares compounds with GPR7 antag. GPR7-expressing cells, calcium fluorescence antagonist mode. inhibition, % at 4.4 µM. 2,400 tested, 52% active. AID 1952; in the data active means inhibition above about 24%;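 further: stimulated with the GPR7 agonist NPW; 0% = agonist plus vehicle and 100% = vehicle alone without agonist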
MCHR1 antag: antagonizes human MCHR1, a GPR7 antagonist counter-screen | shares compounds with GPR7 antag | MCHR1-expressing cells, fluorescence antagonist assay | inhibition, % at 4.4 µM | 2,400 tested, 62% active | AID 2148; in the data active means inhibition above about 22%;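 further: 0% = vehicle with agonist and 100% = vehicle without agonist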
Active calls of the source: *. Shown are actives, neighbours in structure and some others; about 1.9% of the full set was active somewhere.

What do the screens show for `COc1ccc(CCNC(=O)c2ccc3c(c2)N(Cc2ccc(F)cc2)CCS3)cc1OC`?
NS3 helicase inh: -32; p-CIP stab down: -2; GPR7 antag: 29*; core dimer inh: 8; FID counter: -38; GPR7 antag conf: 31*; MCHR1 antag: 50*

What do the screens show for `CSc1nc(N)nc(C2CC2)n1`?
NS3 helicase inh: -5; p-CIP stab down: -3; GPR7 antag: -17; core dimer inh: 2; FID counter: 2

Results for N=C(N)SCc1cn(-c2ccccc2)nc1-c1ccc(Br)cc1 ?
NS3 helicase inh: -53; p-CIP stab down: -7; GPR7 antag: 26*; FID counter: 25; GPR7 antag conf: 63*; MCHR1 antag: 89*

How did CN(C)n1cnc2ccsc2c1=O do in these assays?
NS3 helicase inh: 8; p-CIP stab down: 4; GPR7 antag: -14; core dimer inh: -1; FID counter: -1

What do the screens show for `Cc1ccc2nc(Nc3nc(C)cc(-c4ccccc4)n3)[nH]c(=O)c2c1`?
NS3 helicase inh: -8; p-CIP stab down: -8; GPR7 antag: -1; core dimer inh: 7; FID counter: -2

How did CCOC(=O)C1CCCN(C2=NC(=O)/C(=C/c3ccc(N(C)C)cc3)S2)C1 (configuration not stated) do in these assays?
NS3 helicase inh: 25; p-CIP stab down: -22; GPR7 antag: 20; core dimer inh: -27; FID counter: -31

How did CC(C)C(OC(=O)c1nsc(Cl)c1Cl)C(=O)NC1CCCCC1 (configuration not stated) do in these assays?
NS3 helicase inh: 3; p-CIP stab down: 7; GPR7 antag: 0; core dimer inh: 11; FID counter: -30

How did O=C(Nc1cccc(S(=O)(=O)N2CCCCC2)c1)c1ccc2c(=O)n3c(nc2c1)CCCCC3 do in these assays?
NS3 helicase inh: -1; p-CIP stab down: -2; GPR7 antag: 28*; core dimer inh: 17; FID counter: -29; GPR7 antag conf: 15; MCHR1 antag: 77*

How did Cc1nn(Cc2ccc(F)cc2)c(C)c1NC(=O)c1cnn2c1NC(c1ccccc1)CC2C(F)(F)F (configuration not stated) do in these assays?
NS3 helicase inh: -15; p-CIP stab down: 4; GPR7 antag: 23*; core dimer inh: 9; FID counter: -39; GPR7 antag conf: 18; MCHR1 antag: 11

What do the screens show for `O=C(Nc1ccccc1)Nc1ncc([N+](=O)[O-])s1`?
NS3 helicase inh: 3; p-CIP stab down: -20; GPR7 antag: 23*; FID counter: 20; GPR7 antag conf: 20; MCHR1 antag: 53*

What do the screens show for `Cc1cccn2c(CN[C@@H]3CCCC[C@H]3c3ccccc3)c(C(=O)N3CCOCC3)nc12`?
NS3 helicase inh: -7; p-CIP stab down: -3; GPR7 antag: 29*; core dimer inh: 4; FID counter: 6; GPR7 antag conf: 19; MCHR1 antag: 25*

How did O=C(Nc1ccccc1F)c1ccc(CSc2ccccc2)o1 do in these assays?
NS3 helicase inh: -16; p-CIP stab down: 5; GPR7 antag: -1; core dimer inh: 10; FID counter: -13

What do the screens show for `COc1cc(/C=C2\N=C(c3ccccc3)OC2=O)ccc1OC(C)=O`?
NS3 helicase inh: 12; p-CIP stab down: -8; GPR7 antag: 25*; core dimer inh: -6; FID counter: -24; GPR7 antag conf: -6; MCHR1 antag: 7

Results for COc1ccccc1N(C(=O)c1ccco1)C(C(=O)NC1CCCCC1)c1cc(OC)c(OC)c(OC)c1 (configuration not stated) ?
NS3 helicase inh: -5; p-CIP stab down: 0; GPR7 antag: 34*; core dimer inh: 9; FID counter: -36; GPR7 antag conf: 37*; MCHR1 antag: 9

Results for O=C(CN1C(=O)COc2ccccc21)N1CCCC1 ?
NS3 helicase inh: 2; p-CIP stab down: -17; GPR7 antag: 10; core dimer inh: -2; FID counter: -3

What do the screens show for `COc1ccc(N(C)S(=O)(=O)c2cccc(C(=O)NC3CCCC3)c2)cc1`?
NS3 helicase inh: -14; p-CIP stab down: -7; GPR7 antag: 39*; core dimer inh: 1; FID counter: -20; GPR7 antag conf: 43*; MCHR1 antag: 24*

Results for CC1(c2ccc(OC(F)F)cc2)NC(=O)N(CC(=O)Nc2ccc3c(c2)OCO3)C1=O (configuration not stated) ?
NS3 helicase inh: -6; p-CIP stab down: -4; GPR7 antag: 78*; core dimer inh: -2; FID counter: -1; GPR7 antag conf: 83*; MCHR1 antag: 82*

How did COc1ccc(CC(=O)N2CCN=C2SCc2cccc([N+](=O)[O-])c2)cc1 do in these assays?
NS3 helicase inh: -4; p-CIP stab down: -3; GPR7 antag: 21*; core dimer inh: 1; FID counter: 5; GPR7 antag conf: 41*; MCHR1 antag: 58*

How did COc1ccc(-c2onc(C)c2-c2cnn(-c3ccccc3)c2)c(O)c1C do in these assays?
NS3 helicase inh: -10; p-CIP stab down: 3; GPR7 antag: 32*; core dimer inh: 7; FID counter: -18; GPR7 antag conf: 25*; MCHR1 antag: 34*

How did Cc1cccc(C)c1N1C(=O)[C@@H]2C(c3ccccc3Cl)=NO[C@@H]2C1=O do in these assays?
NS3 helicase inh: -1; p-CIP stab down: -4; GPR7 antag: -2; core dimer inh: 1; FID counter: -11

How did COc1ccc(OCC(=O)Nc2ccc(OC)c(S(=O)(=O)N3CCCCC3)c2)cc1 do in these assays?
core dimer inh: 0

What do the screens show for `c1ccc(Cc2nnc(-c3ccccc3)o2)cc1`?
NS3 helicase inh: 8; p-CIP stab down: 2; GPR7 antag: 69*; core dimer inh: -2; FID counter: -11; GPR7 antag conf: 71*; MCHR1 antag: 60*

Results for Cc1ccc(NC(=O)c2ccc(Cl)c(NC(=O)c3cccs3)c2)cc1 ?
NS3 helicase inh: 3; p-CIP stab down: -10; GPR7 antag: -2; core dimer inh: 9; FID counter: -22

What do the screens show for `Cc1cc(O)c(C(C)C)cc1C1(c2cc(C(C)C)c(O)cc2C)OC(=O)c2ccccc21`?
NS3 helicase inh: -5; p-CIP stab down: 5; GPR7 antag: 28; core dimer inh: 12; FID counter: -18; GPR7 antag conf: 17; MCHR1 antag: 14

Results for COc1ccc(-c2nn(-c3ccccc3)cc2CO)cc1 ?
NS3 helicase inh: 7; p-CIP stab down: -14; GPR7 antag: -1; core dimer inh: -1; FID counter: -12
